The subject of series [1] is Epitheloid cervix carcinoma cell line (HeLa). Nature of the series: MTT cytotoxicity assay, HeLa. In kind it is cell-based, human. To be noted: for IC50: Homo sapiens, 24 h, read-out: IC50 (μM) HeLa. In short, it runs like this: (§1)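 Cells grown in RPMI-1640 with 10% FBS, penicillin 100 units/mL and streptomycin 100 μg/mL at 37 °C, 5% CO2. Seeded at 1.0 × 10^4 cells/well for 48 h, then exposed to a range of test compound concentrations for 24 h, with CA-4 as positive control. MTT (5 mg/mL solution) added for 4 h, formazan dissolved in DMSO, absorbance read at 570 nm. IC50 = 50% growth inhibition, mean ± SD.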
In general terms: Tetrazolium assays rely on reduction of a dye to a coloured formazan, in cell work by metabolically active cells.

Series [2] deals with Human colorectal carcinoma cell line (HCT-116). In words: MTT cytotoxicity assay, HCT-116. In kind it is cell-based. Conditions: for IC50: Homo sapiens, HCT-116, 24 h, read-out: IC50 (μM) HCT-116. In short, it runs like this:
as §1

A further series concerns tubulin. Nature of the series: In vitro tubulin polymerization inhibition assay. In kind it is biochemical. To be noted: read-out: IC50 (μM) tubulin polymerization inhibition; 4 mg/mL tubulin, 37 °C, OD340, mean ± SD from three independent experiments.
Series [3] concerns Human hepatocellular carcinoma cell line (HepG2). In words: MTT cytotoxicity assay, HepG2. In kind it is cell-based. To be noted: for IC50: Homo sapiens, HepG2, 24 h, read-out: IC50 (μM) HePG2; for cytotoxic activity, class in words, HepG2: MTT assay. In a few lines:
as §1

Series [4] deals with Human breast adenocarcinoma cell line (MCF-7). In words: MTT cytotoxicity assay, MCF-7. Conditions: for IC50: Homo sapiens, MCF7, 24 h, read-out: IC50 (μM) MCF-7. In kind it is cell-based. In short, it runs like this:
as §1

The IC50 is the concentration at which inhibition is half-maximal. Turning to `COc1cc(-c2csc(NC(=O)CNN)n2)cc(OC)c1OC` [Compound 8, 2-Hydrazinyl-N-(4-(3,4,5-trimethoxyphenyl)thiazol-2-yl)acetamide], the IC50 in series [1] was 6.15 ± 0.3 µM; in series [2], 5.32 ± 0.3 µM; in the series with tubulin it was 3.91 ± 0.24 µM; in series [3], 3.35 ± 0.2 µM; in series [4], 8.66 ± 0.4 µM.

For `COc1cc(-c2csc(NC(=O)CN3CCNCC3)n2)cc(OC)c1OC` [Compound 6a, 2-(Piperazin-1-yl)-N-(4-(3,4,5-trimethoxyphenyl)thiazol-2-yl)acetamide], the IC50 in series [1] was found to be 47.7 ± 2.4 µM; in series [2], 28.9 ± 1.4 µM; with tubulin, 4.5 ± 0.27 µM; in series [3], 8.17 ± 0.4 µM; in series [4], 40.9 ± 2 µM.

With `CCCCNCC(=O)Nc1nc(-c2cc(OC)c(OC)c(OC)c2)cs1` [Compound 5b, 2-(Butylamino)-N-(4-(3,4,5-trimethoxyphenyl)thiazol-2-yl)acetamide], the IC50 in series [1] came out at 28.3 ± 1.4 µM; in series [2], 24.4 ± 1.2 µM; in series [3], 10.9 ± 0.5 µM; in series [4], 22.8 ± 1.1 µM. The “cytotoxic activity, class in words, HepG2” value in series [3] is “strong (11–20 (strong))”.

In the case of `COc1cc(-c2csc(NC(=O)NCCN3CCOCC3)n2)cc(OC)c1OC` [Compound 13b, 1-(2-Morpholinoethyl)-3-(4-(3,4,5-trimethoxyphenyl)thiazol-2-yl)urea], the concentration for half-maximal inhibition (IC50) in series [1] was 43.9 ± 2.2 µM; in series [2], 27.4 ± 1.4 µM; in series [3] it was 25.7 ± 1.3 µM; in series [4], 32 ± 1.6 µM.

As for `CCN1CCN(CC(=O)Nc2nc(-c3cc(OC)c(OC)c(OC)c3)cs2)CC1` [Compound 6c, 2-(4-Ethylpiperazin-1-yl)-N-(4-(3,4,5-trimethoxyphenyl)thiazol-2-yl)acetamide], the IC50 in series [1] turned out to be 48.2 ± 2.4 µM; in series [2], 37.2 ± 1.9 µM; in series [3], 33.9 ± 1.7 µM; in series [4], 41.4 ± 2.1 µM.

Turning to `COc1cc(-c2csc(NC(=O)CNc3ccccc3)n2)cc(OC)c1OC` [Compound 7a, 2-(Phenylamino)-N-(4-(3,4,5-trimethoxyphenyl)thiazol-2-yl)acetamide], the IC50 in series [1] was 54.1 ± 2.7 µM; in series [2], 52.5 ± 2.6 µM; in series [3], 94.1 ± 4.7 µM; in series [4] it was more than 100 µM. For the same molecule, in series [1] (MTT assay), the “cytotoxic activity, class in words, HeLa” value is “noncytotoxic (above 100 (noncytotoxic))”. Further, the “cytotoxic activity, class in words, HCT-116” value in series [2] (MTT assay) is recorded as “weak (51–100 (weak))”. For the same molecule, the “cytotoxic activity, class in words, HepG2” value in series [3] was “weak (51–100 (weak))”. Besides, in series [4] (MTT assay), the “cytotoxic activity, class in words, MCF-7” value is given as “weak (51–100 (weak))”.

Consider `COc1cc(-c2csc(NC(=O)NCCNc3ccccc3)n2)cc(OC)c1OC` [Compound 12, 1-(2-(Phenylamino)ethyl)-3-(4-(3,4,5-trimethoxyphenyl)thiazol-2-yl)urea], for which the IC50 in series [1] was 91.8 ± 4.6 µM; in series [2], 88.5 ± 4.4 µM; in series [3], more than 100 µM; in series [4], more than 100 µM.

For `COc1cc(-c2csc(NC(=O)CN3CCN(C)CC3)n2)cc(OC)c1OC` [Compound 6b, 2-(4-Methylpiperazin-1-yl)-N-(4-(3,4,5-trimethoxyphenyl)thiazol-2-yl)acetamide], the IC50 is 87.3 ± 4.4 µM in series [1], 83.7 ± 4.2 µM in series [2], 74.6 ± 3.7 µM in series [3] and 65.3 ± 3.3 µM in series [4].

For `COc1cc(-c2csc(NC(=O)CNc3ccc(N4CCOCC4)cc3)n2)cc(OC)c1OC` [Compound 7e, 2-((4-Morpholinophenyl)amino)-N-(4-(3,4,5-trimethoxyphenyl)thiazol-2-yl)acetamide], the 50% inhibitory concentration (IC50) in series [1] is 41.5 ± 2.1 µM; in series [2], 31.2 ± 1.6 µM; in series [3], 25.7 ± 1.3 µM; in series [4], 35 ± 1.7 µM.

Regarding `COc1cc(-c2csc(NC(=O)CNc3ccc(Br)cc3)n2)cc(OC)c1OC` [Compound 7b, 2-((4-Bromophenyl)amino)-N-(4-(3,4,5-trimethoxyphenyl)thiazol-2-yl)acetamide], the IC50 in series [1] is 13.1 ± 0.7 µM; in series [2] it was 9.35 ± 0.5 µM; in series [3], 34.2 ± 1.7 µM; in series [4], 44.8 ± 2.2 µM.

Source of the values: publication PMC9494671 (ACS Omega, 2022).
